ChEMBL document CHEMBL4261566, “New application of tiplaxtinin as an effective FtsZ-targeting chemotype for an antimicrobial study” (2017)
≈ marks a conversion by molar mass, not a printed value. Calls of active or inactive are those of the source. The rule behind the calls is not given here.

What was measured:
[1] = test system: Escherichia coli; test: Antibacterial activity against Escherichia coli ATCC 25922 after 18 hrs by broth microdilution method; type: functional; conditions: ATCC 25922, 18 h
[2] = test system: Pseudomonas aeruginosa; test: Antibacterial activity against Pseudomonas aeruginosa ATCC BAA-2108 after 18 hrs by broth microdilution method; type: functional; conditions: ATCC BAA-2108, 18 h
[3] = test system: Klebsiella pneumoniae; test: Antibacterial activity against Klebsiella pneumoniae ATCC BAA-1144 after 18 hrs by broth microdilution method; type: functional; conditions: ATCC BAA-1144, 18 h
[4] = test system: Staphylococcus aureus; test: Antibacterial activity against methicillin-resistant Staphylococcus aureus ATCC BAA-1747 after 18 hrs by broth microdilution method; type: functional; conditions: ATCC BAA-1747, 18 h
[5] = test system: Staphylococcus aureus; test: Antibacterial activity against methicillin-resistant Staphylococcus aureus ATCC 43300 after 18 hrs by broth microdilution method; type: functional; conditions: ATCC 43300, 18 h
[6] = test system: Enterococcus faecium; test: Antibacterial activity against Enterococcus faecium ATCC 49624 after 18 hrs by broth microdilution method; type: functional; conditions: ATCC 49624, 18 h
[7] = target: T1, Cell division protein FtsZ (Staphylococcus aureus) (UniProt P0A031); test: Induction of recombinant Staphylococcus aureus FtsZ polymerization at 10 ug/ml by 90degree light scattering-based fluorescence spectrometric analysis
T1 sequence (whole entry): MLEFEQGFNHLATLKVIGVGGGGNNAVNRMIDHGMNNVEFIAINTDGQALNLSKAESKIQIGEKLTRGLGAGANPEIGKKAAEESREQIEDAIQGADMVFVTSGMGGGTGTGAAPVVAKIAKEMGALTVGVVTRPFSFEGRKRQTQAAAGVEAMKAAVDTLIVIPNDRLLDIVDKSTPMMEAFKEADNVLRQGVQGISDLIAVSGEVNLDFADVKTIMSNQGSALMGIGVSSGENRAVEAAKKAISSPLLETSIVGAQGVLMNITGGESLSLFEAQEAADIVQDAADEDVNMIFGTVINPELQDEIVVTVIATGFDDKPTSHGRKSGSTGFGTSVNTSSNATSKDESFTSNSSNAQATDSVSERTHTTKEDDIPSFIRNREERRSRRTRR
Procedure, shortened: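 Recombinant S. aureus FtsZ cloned, overexpressed and purified. Polymerization followed over time by 90° light scattering in a thermostatically controlled fluorescence spectrometer, read as absorbance at 600 nm. Profiles recorded with and without compound. Methicillin served as the non-FtsZ-targeting control antibiotic.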

[8] = test system: Enterococcus faecalis; test: Antibacterial activity against Enterococcus faecalis ATCC 29212 after 18 hrs by broth microdilution method; type: functional; conditions: ATCC 29212, 18 h
[9] = test system: Staphylococcus aureus; test: Antibacterial activity against methicillin-resistant Staphylococcus aureus ATCC BAA-1717 after 18 hrs by broth microdilution method; type: functional; conditions: ATCC BAA-1717, 18 h
[10] = test system: Enterococcus faecium; test: Antibacterial activity against vancomycin-resistant Enterococcus faecium ATCC 700221 after 18 hrs by broth microdilution method; type: functional; conditions: ATCC 700221, 18 h
[11] = test system: Staphylococcus epidermidis; test: Antibacterial activity against Staphylococcus epidermidis ATCC 12228 after 18 hrs by broth microdilution method; type: functional; conditions: ATCC 12228, 18 h
[12] = test system: Staphylococcus aureus; test: Antibacterial activity against Staphylococcus aureus ATCC 29213 after 18 hrs by broth microdilution method; type: functional; conditions: ATCC 29213, 18 h
[13] = test system: Staphylococcus aureus; test: Antibacterial activity against methicillin-resistant Staphylococcus aureus ATCC BAA-41 after 18 hrs by broth microdilution method; type: functional; conditions: ATCC BAA-41, 18 h
[14] = test system: Staphylococcus aureus; test: Antibacterial activity against Staphylococcus aureus ATCC 29247 after 18 hrs by broth microdilution method; type: functional; conditions: ATCC 29247, 18 h
[15] = test system: Staphylococcus aureus; test: Antibacterial activity against methicillin-resistant Staphylococcus aureus ATCC 33592 after 18 hrs by broth microdilution method; type: functional; conditions: ATCC 33592, 18 h
[16] = test system: Staphylococcus aureus; test: Antibacterial activity against methicillin-resistant Staphylococcus aureus USA300 2690 after 18 hrs by broth microdilution method; type: functional; conditions: USA300 2690, 18 h
[17] = test system: Staphylococcus aureus; test: Antibacterial activity against methicillin-resistant Staphylococcus aureus ATCC BAA-1720 after 18 hrs by broth microdilution method; type: functional; conditions: ATCC BAA-1720, 18 h
[18] = test system: Bacillus subtilis; test: Antibacterial activity against Bacillus subtilis 168 after 18 hrs by broth microdilution method; type: functional; conditions: subsp. subtilis str. 168, 18 h
[19] = test system: Staphylococcus aureus; test: Antibacterial activity against methicillin-resistant Staphylococcus aureus ATCC 33591 after 18 hrs by broth microdilution method; type: functional; conditions: ATCC 33591, 18 h
[20] = test system: Staphylococcus aureus; test: Antibacterial activity against methicillin-resistant Staphylococcus aureus USA300 417 after 18 hrs by broth microdilution method; type: functional; conditions: USA300 417, 18 h
[21] = target: T2, Cell division protein FtsZ (Bacillus subtilis (strain 168)) (UniProt P17865); test: Inhibition of cell division function of FtsZ in Bacillus subtilis 168 assessed as increase in cell length at 2 ug/ml after 5 hrs by phase contrast light microscopic method; conditions: Bacillus subtilis subsp. subtilis str. 168
T2 sequence (whole entry): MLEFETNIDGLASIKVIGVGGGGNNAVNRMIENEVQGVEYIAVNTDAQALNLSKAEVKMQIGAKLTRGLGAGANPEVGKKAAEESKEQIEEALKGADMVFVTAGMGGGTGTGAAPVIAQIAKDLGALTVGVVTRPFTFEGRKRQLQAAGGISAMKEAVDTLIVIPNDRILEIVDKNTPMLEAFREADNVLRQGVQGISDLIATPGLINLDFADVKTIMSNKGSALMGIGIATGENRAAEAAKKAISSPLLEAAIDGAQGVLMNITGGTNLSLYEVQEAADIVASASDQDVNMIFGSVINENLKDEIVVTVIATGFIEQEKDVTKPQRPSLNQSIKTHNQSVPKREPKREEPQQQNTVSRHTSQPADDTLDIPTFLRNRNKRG
Procedure, shortened: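 B. subtilis 168 cells were grown with or without 2 μg mL–1 compound. Cell morphology, including filamentation, was then examined by microscopy.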

[22] = target: T1, Cell division protein FtsZ (Staphylococcus aureus); test: Inhibition of recombinant Staphylococcus aureus FtsZ GTPase activity preincubated for 10 mins followed by GTP addition and measured after 30 mins
[23] = target: T1, Cell division protein FtsZ (Staphylococcus aureus); test: Induction of recombinant Staphylococcus aureus FtsZ polymerization by 90degree light scattering-based fluorescence spectrometric analysis
Procedure, shortened: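 S. aureus FtsZ was cloned, overexpressed and purified. Polymerization was followed over time by 90° light scattering in a thermostatically controlled fluorescence spectrometer, […] change at 600 nm. Compound was tested at 2 to 8 μg mL–1 against a no-compound profile. Methicillin served as the non-FtsZ-targeting control antibiotic.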

[24] = test system: Staphylococcus aureus; test: Bactericidal activity against Staphylococcus aureus ATCC 29213 assessed as reduction in bacterial load at MIC to 4 times MIC after 24 hrs relative to control; type: functional
Procedure, shortened: (§1)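 Time-kill assay: a growing culture (S. aureus ATCC 29213 or B. subtilis 168) was exposed at time zero to 1×, 2× and 4× the MIC. Viable cell numbers were followed over 24 h, and the log reduction in viable count was recorded.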

[25] = test system: Bacillus subtilis; test: Bactericidal activity against Bacillus subtilis 168 assessed as reduction in bacterial load at MIC to 4 times MIC after 24 hrs relative to control; type: functional, subsp. subtilis str. 168; procedure, shortened: as §1
[26] = target: T1, Cell division protein FtsZ (Staphylococcus aureus); test: Induction of recombinant Staphylococcus aureus FtsZ polymerization assessed as increase in bundling of protein protofilaments at 4 ug/ml preincubated for 10 mins followed by GTP addition and measured after 15 mins by transmission electron microscopic method
[27] = target: T1, Cell division protein FtsZ (Staphylococcus aureus); test: Induction of recombinant Staphylococcus aureus FtsZ polymerization assessed as increase in size of polymers at 4 ug/ml preincubated for 10 mins followed by GTP addition and measured after 15 mins by transmission electron microscopic method
[28] = test system: Bacteria; test: Induction of bacterial GFP-fused FtsZ polymerization expressed in Bacillus subtilis 168 assessed as misformation of Z-ring at 2 ug/ml after 4 hrs by fluorescence microscopic method
Procedure, shortened: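 B. subtilis 168 carrying a GFP–FtsZ construct was treated with compound or with DMSO as control. Z-ring formation was then examined by fluorescence microscopy.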

Compound	MIC90 [1] [mg/L]	MIC90 [2] [mg/L]	MIC90 [3] [mg/L]	MIC90 [4] [mg/L]	MIC90 [5] [mg/L]	MIC90 [6] [mg/L]	MIC90 [8] [mg/L]	MIC90 [9] [mg/L]	MIC90 [10] [mg/L]	MIC90 [11] [mg/L]	MIC90 [12] [mg/L]	MIC90 [13] [mg/L]	MIC90 [14] [mg/L]	MIC90 [15] [mg/L]	MIC90 [16] [mg/L]	MIC90 [17] [mg/L]	MIC90 [18] [mg/L]	MIC90 [19] [mg/L]	MIC90 [20] [mg/L]	other results
COc1cccc(OC)c1C(=O)N[C@@H]1C(=O)N2[C@@H]1SC(C)(C)[C@@H]2C(=O)O [METHICILLIN]	3 (≈ 7.89 µM)	> 256	> 256	256 (≈ 673 µM)	512 (≈ 1350 µM)	1.5 (≈ 3.94 µM)	0.75 (≈ 1.97 µM)	512 (≈ 1350 µM)	1.5 (≈ 3.94 µM)	0.75 (≈ 1.97 µM)	< 1	1020 (≈ 2690 µM)	6 (≈ 15.8 µM)	512 (≈ 1350 µM)	256 (≈ 673 µM)	1020 (≈ 2690 µM)	< 1	1020 (≈ 2690 µM)	512 (≈ 1350 µM)	Activity [7]: inactive
CN[C@H](CC(C)C)C(=O)N[C@H]1C(=O)N[C@@H](CC(N)=O)C(=O)N[C@H]2C(=O)N[C@H]3C(=O)N[C@H](C(=O)N[C@H](C(=O)O)c4cc(O)cc(O)c4-c4cc3ccc4O)[C@H](O)c3ccc(c(Cl)c3)Oc3cc2cc(c3O[C@@H]2O[C@H](CO)[C@@H](O)[C@H](O)[C@H]2O[C@H]2C[C@](C)(N)[C@H](O)[C@H](C)O2)Oc2ccc(cc2Cl)[C@H]1O [VANCOMYCIN]									> 96											
O=C(O)C(=O)c1cn(Cc2ccccc2)c2ccc(-c3ccc(OC(F)(F)F)cc3)cc12 [TIPLASININ]	> 48	> 48	> 48	4 (≈ 9.1 µM)	4 (≈ 9.1 µM)	4 (≈ 9.1 µM)	4 (≈ 9.1 µM)	4 (≈ 9.1 µM)	4 (≈ 9.1 µM)	2 (≈ 4.55 µM)	2 (≈ 4.55 µM)	4 (≈ 9.1 µM)	2 (≈ 4.55 µM)	4 (≈ 9.1 µM)	2 (≈ 4.55 µM)	4 (≈ 9.1 µM)	2 (≈ 4.55 µM)	4 (≈ 9.1 µM)	2 (≈ 4.55 µM)	inhibition [21]: Active; inhibition [22]: Dose-dependent effect; Activity [23]: Dose-dependent effect; Activity [24]: >3 deltalog10CFU/ml; Activity [25]: >3 deltalog10CFU/ml; Activity [26]: Active; Activity [27]: Active; Activity [28]: Active
